This note sets out measurements from ChEMBL document CHEMBL1130113 (J Med Chem, 1997).

For experiment [1], the target named is Mu-type opioid receptor (Cavia porcellus, UniProt P97266). Put plainly: Functional biological activity for mu opioid receptor was determined in vitro, on guinea pig ileum (GPI). The experiment is classed as tissue-based. In short, it runs like this:
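A 2-3 cm guinea pig ileum segment was held in a 20 mL organ bath with 70 µM hexamethonium bromide and 0.125 µM mepyramine maleate, gassed with 95% O2/5% CO2 at 36 °C. Transmural stimulation used 0.5 ms square-wave pulses at 0.1 Hz, at 1.5× maximal-twitch voltage (~30 V). Twitch inhibition was read from dose-response curves against dermorphin or morphine.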

Experiment [2] is described as follows: IC50 ratio measured as the IC50 value of GPI to that of MVD. It is filed as functional.
Experiment [3] concerns the target Delta-type opioid receptor (Rattus norvegicus, UniProt P33533). Put plainly: Affinity was assessed using competitive binding assay labeled with [3H]DPDPE (6.3 nM) for Opioid receptor delta 1. In outline:
(§1)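 Rat brain synaptosomal membranes, preincubated, in duplicate tubes. Buffer 50 mM HEPES pH 7.5, 5 mM MgCl2, glycerol, protease inhibitors. Equilibrium incubation 120 min at room temperature (22-23 °C). Labeled peptide displaced by 6-14 analogue concentrations spanning a 1000-fold range. Filtered on glass fiber and washed 3× with ice-cold buffer containing 0.01% BSA. Ki from IC50 by Cheng-Prusoff.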

Experiment [4] addresses Mu-type opioid receptor (Rattus norvegicus, UniProt P33535). The experiment in a line: Affinity was assessed using competitive binding assay labeled with [3H]- DAGO (1.28 nM) for Opioid receptor mu 1. In short, it runs like this:
as §1

Experiment [5] concerns the target Delta-type opioid receptor (Mus musculus, UniProt P32300). Put plainly: Functional biological activity for Opioid receptor delta 1 was determined in vitro, on mouse vas deferens (MVD). The experiment is classed as tissue-based.
In experiment [6] the target is Opioid receptors; mu & delta (Homo sapiens) (UniProt P41143+P35372). Put plainly: Selectivity ratio measured as the Ki ratio of mu receptor th that of delta receptor. It is filed as protein assay. In outline: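 Ratio of Ki values for mu and delta receptors. Both were measured in rat brain synaptosomal membranes in 50 mM HEPES pH 7.5 with 5 mM MgCl2, glycerol and protease inhibitors, for 120 min at 22-23 °C. Radioligand was displaced by 6-14 concentrations over a 1000-fold range. Bound ligand was collected by glass-fiber filtration, and Ki came from IC50 by Cheng-Prusoff.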

Where a SMILES comes first, the peptide text is derived from it. [ ]: non-standard residue; d: D form. Aib = CC(C)(N)C(=O)O

The term IC50 denotes the midpoint of a concentration-inhibition curve. A higher IC50 goes with a need for much substance. For orientation: Ki means the dissociation constant of the complex between target and ligand, obtained from inhibition or displacement.

Chain of Mu-type opioid receptor (Cavia porcellus, UniProt P97266) (P97266 whole entry): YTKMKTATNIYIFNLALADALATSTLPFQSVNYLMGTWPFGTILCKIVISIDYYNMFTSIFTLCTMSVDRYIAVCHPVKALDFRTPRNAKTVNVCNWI
Chain of Mu-type opioid receptor (Rattus norvegicus, UniProt P33535) (P33535 whole entry): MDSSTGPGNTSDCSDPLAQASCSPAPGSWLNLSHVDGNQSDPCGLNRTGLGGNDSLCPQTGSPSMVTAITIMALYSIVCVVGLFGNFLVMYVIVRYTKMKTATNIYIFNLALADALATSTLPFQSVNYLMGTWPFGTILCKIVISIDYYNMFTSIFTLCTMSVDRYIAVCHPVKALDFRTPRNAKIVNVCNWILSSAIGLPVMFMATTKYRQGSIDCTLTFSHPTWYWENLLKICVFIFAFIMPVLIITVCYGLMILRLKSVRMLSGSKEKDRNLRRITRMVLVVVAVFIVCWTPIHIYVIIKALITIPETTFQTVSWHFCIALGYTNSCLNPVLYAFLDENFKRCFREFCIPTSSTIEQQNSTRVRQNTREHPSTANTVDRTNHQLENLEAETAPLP
Chain of Delta-type opioid receptor (Mus musculus, UniProt P32300) (P32300 whole entry): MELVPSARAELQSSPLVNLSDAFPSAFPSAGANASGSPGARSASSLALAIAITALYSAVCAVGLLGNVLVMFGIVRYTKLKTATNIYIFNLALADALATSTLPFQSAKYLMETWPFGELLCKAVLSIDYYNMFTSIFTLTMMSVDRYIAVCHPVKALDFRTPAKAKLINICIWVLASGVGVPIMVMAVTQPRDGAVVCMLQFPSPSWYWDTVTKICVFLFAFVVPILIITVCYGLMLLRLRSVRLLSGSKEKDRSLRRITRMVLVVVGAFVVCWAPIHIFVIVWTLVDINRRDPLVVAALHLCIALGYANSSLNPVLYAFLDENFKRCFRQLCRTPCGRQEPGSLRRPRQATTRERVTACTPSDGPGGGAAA
Chain of Delta-type opioid receptor (Rattus norvegicus, UniProt P33533) (P33533 whole entry): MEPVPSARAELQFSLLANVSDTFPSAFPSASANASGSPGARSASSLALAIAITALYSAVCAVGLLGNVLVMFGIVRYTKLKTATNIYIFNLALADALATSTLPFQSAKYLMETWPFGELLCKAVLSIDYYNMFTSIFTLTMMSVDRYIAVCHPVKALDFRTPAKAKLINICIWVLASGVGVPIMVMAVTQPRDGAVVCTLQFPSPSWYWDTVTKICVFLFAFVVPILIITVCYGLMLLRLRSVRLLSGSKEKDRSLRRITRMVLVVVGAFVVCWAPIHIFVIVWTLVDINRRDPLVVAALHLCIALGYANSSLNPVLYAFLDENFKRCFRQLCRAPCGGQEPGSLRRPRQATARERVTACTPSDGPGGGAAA
Chain of Opioid receptors; mu & delta (Homo sapiens) (P35372 whole entry, looked up): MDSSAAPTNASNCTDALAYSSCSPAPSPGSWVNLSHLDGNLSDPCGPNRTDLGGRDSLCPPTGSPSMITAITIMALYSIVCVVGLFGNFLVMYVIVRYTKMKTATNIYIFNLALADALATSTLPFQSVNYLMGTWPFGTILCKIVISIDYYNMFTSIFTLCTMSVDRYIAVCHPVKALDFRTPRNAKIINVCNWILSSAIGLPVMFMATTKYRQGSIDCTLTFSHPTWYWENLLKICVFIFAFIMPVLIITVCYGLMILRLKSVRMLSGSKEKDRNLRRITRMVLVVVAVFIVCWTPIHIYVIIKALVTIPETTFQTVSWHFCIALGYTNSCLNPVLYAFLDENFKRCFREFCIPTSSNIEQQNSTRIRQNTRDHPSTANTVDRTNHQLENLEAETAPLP
Chain of Opioid receptors; mu & delta (Homo sapiens) (P41143 whole entry, looked up): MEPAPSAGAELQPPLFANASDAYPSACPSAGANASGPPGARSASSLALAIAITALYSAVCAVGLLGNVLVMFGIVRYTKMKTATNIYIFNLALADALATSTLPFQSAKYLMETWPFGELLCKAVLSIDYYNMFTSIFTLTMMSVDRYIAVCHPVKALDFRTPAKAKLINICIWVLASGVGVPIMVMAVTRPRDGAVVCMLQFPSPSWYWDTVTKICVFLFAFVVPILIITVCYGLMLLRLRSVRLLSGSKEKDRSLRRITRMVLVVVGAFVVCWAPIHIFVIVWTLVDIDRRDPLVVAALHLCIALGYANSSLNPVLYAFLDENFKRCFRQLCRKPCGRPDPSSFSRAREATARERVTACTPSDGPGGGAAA

In experiment [1], `CC(NC(=O)[C@@H](N)Cc1ccc(O)cc1)C(=O)N[C@@H](Cc1ccccc1)C(=O)N[C@@H](CC(=O)O)C(=O)N[C@H](C(=O)N[C@H](C(=O)NCC(N)=O)C(C)C)C(C)C` (single isomer, unassigned) [DELTORPHIN C] registered an IC50 of 420 nM.

`CC(C)[C@H](NC(=O)[C@@H](NC(=O)[C@@H](CC(=O)O)NC(=O)C(C)(C)NC(=O)C(C)(C)NC(=O)[C@@H](N)Cc1ccc(O)cc1)C(C)C)C(=O)NCC(N)=O`: in experiment [2], the IC50 ratio is above 21.

As to `CC(C)[C@H](NC(=O)[C@@H](NC(=O)C(C)(C)NC(=O)[C@H](Cc1ccccc1)NC(=O)[C@@H](C)NC(=O)[C@@H](N)Cc1ccc(O)cc1)C(C)C)C(=O)NCC(N)=O`, the IC50 in experiment [1] worked out at 4.5 nM; in experiment [5], 0.36 nM. For the same molecule, the Ki is 0.2 nM in experiment [3] and 0.43 nM in experiment [4]. In addition, the IC50 ratio in experiment [2] came to 13.

Consider `CC(C)[C@H](NC(=O)[C@H](CC(=O)O)NC(=O)C(C)(C)NC(=O)[C@@H](C)NC(=O)[C@@H](N)Cc1ccc(O)cc1)C(=O)N[C@H](C(=O)NCC(N)=O)C(C)C`, for which the values for the IC50 in experiment [1] and in experiment [5] were above 10 nM and 57.3 nM, respectively. Besides, the results for the Ki in experiment [3] and in experiment [4] were 0.8 nM and 4540 nM, respectively. The IC50 ratio in experiment [2] was above 175. For the same molecule, in experiment [6], the Selectivity ratio was 5680.

Regarding `CC(C)[C@H](NC(=O)[C@H](CC(=O)O)NC(=O)C(C)(C)NC(=O)[C@@H](N)Cc1ccc(O)cc1)C(=O)N[C@H](C(=O)NCC(N)=O)C(C)C` (H-Y[Aib]DVVG-NH2), the Ki is 2630 nM in experiment [3] and 441000 nM in experiment [4].

For `CC(C)[C@H](NC(=O)[C@H](CC(=O)O)NC(=O)[C@@H](C)NC(=O)[C@@H](C)NC(=O)[C@@H](N)Cc1ccc(O)cc1)C(=O)N[C@H](C(=O)NCC(N)=O)C(C)C`, the Ki is 5.72 nM in experiment [3] and 13600 nM in experiment [4].

For `CC(C)[C@H](NC(=O)[C@@H](NC(=O)C(C)(C)NC(=O)[C@H](Cc1ccccc1)NC(=O)[C@@H](C)NC(=O)[C@@H](N)Cc1ccc(O)cc1)C(C)C)C(=O)NCC(=O)O`, the Ki in experiment [3] was 0.11 nM; in experiment [4] it was 4.48 nM.

With `CC(C)[C@H](NC(=O)[C@H](CC(=O)O)NC(=O)C(C)(C)NC(=O)C(C)(C)NC(=O)[C@@H](N)Cc1ccc(O)cc1)C(=O)N[C@H](C(=O)NCC(N)=O)C(C)C`, the IC50 in experiment [1] was above 10 nM; in experiment [5] it was 70 nM. In addition, the Ki amounted to 3.62 nM in experiment [3] and 15200 nM in experiment [4].

Consider `CC(C)[C@H](NC(=O)[C@H](CC(=O)O)NC(=O)[C@H](Cc1ccccc1)NC(=O)C(C)(C)NC(=O)[C@@H](N)Cc1ccc(O)cc1)C(=O)N[C@H](C(=O)NCC(N)=O)C(C)C` (H-Y[Aib]FDVVG-NH2), for which the IC50 in experiment [1] was above 10 nM; in experiment [5], 1.44 nM. Besides, the Ki in experiment [3] worked out at 0.12 nM; in experiment [4] it was 1020 nM. Also, the IC50 ratio in experiment [2] was above 7000.
